# From ChEMBL document CHEMBL3797186, “Single Residue Substitutions That Confer Voltage-Gated Sodium Ion Channel Subtype Selectivity in the NaV1.7 Inhibitory Peptide GpTx-1” (J Med Chem, 2016)
# Positions of bridges follow the written chain, without caps; N, C: chain ends. Residues, ends and D or L forms follow the SMILES beside them.
# Legend:
# [1] = molecular target: Sodium channel protein type 5 subunit alpha (Homo sapiens, UniProt Q14524); assay: Inhibition of human Nav1.5 expressed in HEK293 cells assessed as inward peak current by ion-works quattro patch clamp electrophysiology method; type: cell-based
# Sequence of Sodium channel protein type 5 subunit alpha (Q14524 whole entry): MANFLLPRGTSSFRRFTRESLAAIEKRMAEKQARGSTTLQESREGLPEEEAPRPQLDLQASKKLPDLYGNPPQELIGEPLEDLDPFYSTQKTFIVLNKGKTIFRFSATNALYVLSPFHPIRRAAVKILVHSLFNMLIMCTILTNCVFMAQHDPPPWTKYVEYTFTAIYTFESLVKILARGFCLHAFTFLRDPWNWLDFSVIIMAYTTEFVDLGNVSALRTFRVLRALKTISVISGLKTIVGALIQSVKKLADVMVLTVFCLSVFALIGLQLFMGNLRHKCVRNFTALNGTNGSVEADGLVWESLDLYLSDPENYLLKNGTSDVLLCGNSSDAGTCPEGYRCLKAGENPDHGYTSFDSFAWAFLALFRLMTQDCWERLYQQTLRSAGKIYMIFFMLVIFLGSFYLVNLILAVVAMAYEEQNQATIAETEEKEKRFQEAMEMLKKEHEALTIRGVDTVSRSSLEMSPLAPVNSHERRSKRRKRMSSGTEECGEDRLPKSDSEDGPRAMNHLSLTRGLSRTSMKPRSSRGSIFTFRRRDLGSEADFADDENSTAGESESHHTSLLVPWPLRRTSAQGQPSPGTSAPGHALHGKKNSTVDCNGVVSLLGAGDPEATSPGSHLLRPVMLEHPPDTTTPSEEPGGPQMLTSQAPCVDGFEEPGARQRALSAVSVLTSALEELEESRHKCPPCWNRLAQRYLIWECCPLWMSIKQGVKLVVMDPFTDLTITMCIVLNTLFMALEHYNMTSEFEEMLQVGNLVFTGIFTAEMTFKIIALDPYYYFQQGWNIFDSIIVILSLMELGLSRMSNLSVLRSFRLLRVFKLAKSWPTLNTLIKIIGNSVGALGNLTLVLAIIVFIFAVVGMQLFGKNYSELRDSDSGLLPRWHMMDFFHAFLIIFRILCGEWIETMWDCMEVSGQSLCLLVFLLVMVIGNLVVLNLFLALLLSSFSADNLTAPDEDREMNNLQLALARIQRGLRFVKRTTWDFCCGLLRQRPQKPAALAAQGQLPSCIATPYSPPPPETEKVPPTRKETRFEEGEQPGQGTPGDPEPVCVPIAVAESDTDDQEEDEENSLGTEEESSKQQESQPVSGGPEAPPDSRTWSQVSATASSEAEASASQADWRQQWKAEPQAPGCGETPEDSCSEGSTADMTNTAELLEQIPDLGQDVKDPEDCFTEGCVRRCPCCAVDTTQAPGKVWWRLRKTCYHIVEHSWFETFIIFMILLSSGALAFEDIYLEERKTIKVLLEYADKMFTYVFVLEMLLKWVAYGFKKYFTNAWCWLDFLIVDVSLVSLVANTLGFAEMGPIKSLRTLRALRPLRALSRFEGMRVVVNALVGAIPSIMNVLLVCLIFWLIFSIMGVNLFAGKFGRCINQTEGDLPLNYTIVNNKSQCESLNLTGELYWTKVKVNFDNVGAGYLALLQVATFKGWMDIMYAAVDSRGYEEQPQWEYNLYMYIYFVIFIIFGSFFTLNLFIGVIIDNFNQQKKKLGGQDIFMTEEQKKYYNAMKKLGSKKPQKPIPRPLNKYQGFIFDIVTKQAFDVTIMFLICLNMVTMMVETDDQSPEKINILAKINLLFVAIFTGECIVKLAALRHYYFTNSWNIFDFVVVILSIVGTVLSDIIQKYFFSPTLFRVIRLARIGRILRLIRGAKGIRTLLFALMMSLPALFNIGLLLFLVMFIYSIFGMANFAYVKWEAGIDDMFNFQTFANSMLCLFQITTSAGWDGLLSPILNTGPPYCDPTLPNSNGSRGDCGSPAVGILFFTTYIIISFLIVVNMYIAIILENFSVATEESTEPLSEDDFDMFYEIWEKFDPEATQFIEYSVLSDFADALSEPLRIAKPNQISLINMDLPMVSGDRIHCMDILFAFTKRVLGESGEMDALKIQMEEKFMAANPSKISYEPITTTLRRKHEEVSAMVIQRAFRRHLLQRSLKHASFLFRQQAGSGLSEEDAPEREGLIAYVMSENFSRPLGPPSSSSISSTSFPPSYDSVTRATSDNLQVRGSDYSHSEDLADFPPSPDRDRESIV
# In short: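 Stable HEK293 line expressing human NaV1.5, recorded by population patch clamp on the IonWorks Quattro.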
# [2] = molecular target: Sodium channel protein type 9 subunit alpha (Homo sapiens, UniProt Q15858); assay: Inhibition of human Nav1.7 expressed in HEK293 cells assessed as inward peak current by ion-works quattro patch clamp electrophysiology method; type: cell-based
# Sequence of Sodium channel protein type 9 subunit alpha (Q15858 whole entry): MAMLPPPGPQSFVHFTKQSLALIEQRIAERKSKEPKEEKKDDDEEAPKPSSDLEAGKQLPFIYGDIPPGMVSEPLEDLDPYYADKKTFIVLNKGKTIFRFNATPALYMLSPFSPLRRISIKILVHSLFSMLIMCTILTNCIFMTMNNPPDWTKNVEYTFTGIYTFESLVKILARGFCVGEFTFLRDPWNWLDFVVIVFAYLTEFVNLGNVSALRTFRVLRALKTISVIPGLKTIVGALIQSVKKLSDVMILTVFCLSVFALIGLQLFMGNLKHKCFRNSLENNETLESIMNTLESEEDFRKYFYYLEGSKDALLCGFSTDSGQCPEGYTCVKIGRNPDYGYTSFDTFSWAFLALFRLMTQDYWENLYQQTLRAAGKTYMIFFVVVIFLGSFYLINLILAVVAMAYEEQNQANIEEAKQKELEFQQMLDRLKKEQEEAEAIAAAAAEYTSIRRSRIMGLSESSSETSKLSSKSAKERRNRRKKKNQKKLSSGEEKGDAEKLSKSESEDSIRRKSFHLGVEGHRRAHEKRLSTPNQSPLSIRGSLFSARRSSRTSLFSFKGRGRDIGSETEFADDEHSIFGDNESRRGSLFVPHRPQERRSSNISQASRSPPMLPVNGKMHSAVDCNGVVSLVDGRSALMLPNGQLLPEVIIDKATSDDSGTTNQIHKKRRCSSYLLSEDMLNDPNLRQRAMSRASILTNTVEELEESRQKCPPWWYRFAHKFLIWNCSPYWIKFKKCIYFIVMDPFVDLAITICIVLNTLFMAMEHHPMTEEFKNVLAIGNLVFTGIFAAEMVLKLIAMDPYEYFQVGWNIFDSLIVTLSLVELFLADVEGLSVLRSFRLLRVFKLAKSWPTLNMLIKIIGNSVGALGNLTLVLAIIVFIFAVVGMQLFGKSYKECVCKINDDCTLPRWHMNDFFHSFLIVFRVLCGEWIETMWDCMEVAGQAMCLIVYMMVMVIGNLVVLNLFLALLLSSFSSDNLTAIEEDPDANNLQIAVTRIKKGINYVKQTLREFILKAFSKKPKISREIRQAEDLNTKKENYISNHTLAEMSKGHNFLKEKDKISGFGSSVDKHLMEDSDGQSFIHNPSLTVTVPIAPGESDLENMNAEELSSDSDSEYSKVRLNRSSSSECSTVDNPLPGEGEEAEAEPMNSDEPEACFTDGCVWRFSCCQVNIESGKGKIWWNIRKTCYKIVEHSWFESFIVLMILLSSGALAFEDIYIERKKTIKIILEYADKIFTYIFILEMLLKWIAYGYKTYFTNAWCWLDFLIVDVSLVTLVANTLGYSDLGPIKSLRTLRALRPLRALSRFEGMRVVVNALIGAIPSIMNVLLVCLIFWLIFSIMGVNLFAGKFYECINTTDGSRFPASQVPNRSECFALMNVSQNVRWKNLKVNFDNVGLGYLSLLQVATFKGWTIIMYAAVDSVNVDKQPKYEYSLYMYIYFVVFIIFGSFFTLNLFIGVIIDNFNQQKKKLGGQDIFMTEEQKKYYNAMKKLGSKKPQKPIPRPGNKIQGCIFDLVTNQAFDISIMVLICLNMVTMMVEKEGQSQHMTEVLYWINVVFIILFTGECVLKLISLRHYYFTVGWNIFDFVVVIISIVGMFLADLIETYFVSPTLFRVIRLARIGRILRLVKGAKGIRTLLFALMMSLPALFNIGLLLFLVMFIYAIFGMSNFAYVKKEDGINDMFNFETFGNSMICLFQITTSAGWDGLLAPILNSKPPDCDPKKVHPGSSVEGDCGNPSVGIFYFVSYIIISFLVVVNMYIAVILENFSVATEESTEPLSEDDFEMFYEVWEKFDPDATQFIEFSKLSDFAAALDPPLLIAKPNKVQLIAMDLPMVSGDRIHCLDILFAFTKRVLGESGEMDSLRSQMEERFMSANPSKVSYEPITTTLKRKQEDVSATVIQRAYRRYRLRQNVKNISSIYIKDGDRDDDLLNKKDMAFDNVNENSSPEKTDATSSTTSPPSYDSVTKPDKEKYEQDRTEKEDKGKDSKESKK
Compound,IC50 [1],IC50 [2]
"CC[C@H](C)[C@@H]1NC(=O)[C@@H]2CSSC[C@@H]3NC(=O)[C@H](C(C)C)NC(=O)[C@H](CC(C)C)NC(=O)[C@H](CC(N)=O)NC(=O)[C@@H]4CCCN4C(=O)[C@H](CCCNC(=N)N)NC(=O)[C@H](CSSC[C@H](NC(=O)[C@@H](N)CC(=O)O)C(=O)N[C@@H](CC(C)C)C(=O)NCC(=O)N[C@@H](Cc4ccccc4)C(=O)N[C@@H](CCSC)C(=O)N[C@@H](CCCNC(=N)N)C(=O)N[C@@H](CCCNC(=N)N)C(=O)N2)NC(=O)[C@H](CSSC[C@@H](C(=O)N[C@@H](CCCCN)C(=O)N[C@@H](Cc2ccc(O)cc2)C(=O)N[C@H](C(=O)N[C@@H](Cc2ccccc2)C(N)=O)C(C)C)NC(=O)[C@H](Cc2c[nH]c4ccccc24)NC(=O)[C@H](CCCCN)NC(=O)[C@H](Cc2cnc[nH]2)NC(=O)[C@H]([C@@H](C)O)NC(=O)[C@H](CCCNC(=N)N)NC(=O)[C@H](CO)NC3=O)NC(=O)[C@H](CCCCN)NC(=O)[C@H](CC(=O)O)NC(=O)[C@H](CC(N)=O)NC(=O)[C@H](CC(=O)O)NC(=O)[C@@H]2CCCN2C1=O (H-DCLGFMRRCIPDNDKCCRPNLVCSRTHKWCKYVF-NH2; disulfide 2-17, 9-23, 16-30)",> 5 µM,0.13 µM
"CC[C@H](C)[C@@H]1NC(=O)[C@@H]2CSSC[C@@H]3NC(=O)[C@H](C(C)C)NC(=O)[C@H](CC(C)C)NC(=O)[C@H](CC(N)=O)NC(=O)[C@@H]4CCCN4C(=O)[C@H](CCCNC(=N)N)NC(=O)[C@H](CSSC[C@H](NC(=O)[C@@H](N)CC(=O)O)C(=O)N[C@@H](CC(C)C)C(=O)NCC(=O)N[C@@H](Cc4ccccc4)C(=O)N[C@@H](CCSC)C(=O)N[C@@H](CCCNC(=N)N)C(=O)N[C@@H](CCCCN)C(=O)N2)NC(=O)[C@H](CSSC[C@@H](C(=O)N[C@@H](CCCCN)C(=O)N[C@@H](Cc2ccc(O)cc2)C(=O)N[C@H](C(=O)N[C@@H](Cc2ccccc2)C(N)=O)C(C)C)NC(=O)[C@H](Cc2c[nH]c4ccccc24)NC(=O)[C@H](CCCCN)NC(=O)[C@H](Cc2cnc[nH]2)NC(=O)[C@H]([C@@H](C)O)NC(=O)[C@H](CCCNC(=N)N)NC(=O)[C@H](CO)NC3=O)NC(=O)[C@H](CCCCN)NC(=O)[C@H](CC(=O)O)NC(=O)[C@H](CC(N)=O)NC(=O)[C@H](CC(=O)O)NC(=O)[C@H](Cc2c[nH]c3ccccc23)NC1=O (H-DCLGFMRKCIWDNDKCCRPNLVCSRTHKWCKYVF-NH2; disulfide 2-17, 9-23, 16-30)",> 5 µM,0.08 µM
"CC[C@H](C)[C@@H]1NC(=O)[C@@H]2CSSC[C@@H]3NC(=O)[C@H](C(C)C)NC(=O)[C@H](CC(C)C)NC(=O)[C@H](CC(N)=O)NC(=O)[C@@H]4CCCN4C(=O)[C@H](CCCNC(=N)N)NC(=O)[C@H](CSSC[C@H](NC(=O)[C@@H](N)CC(=O)O)C(=O)N[C@@H](CC(C)C)C(=O)NCC(=O)N[C@@H](Cc4ccccc4)C(=O)N[C@@H](CCSC)C(=O)N[C@@H](CCCNC(=N)N)C(=O)N[C@@H](CCCCN)C(=O)N2)NC(=O)[C@H](CSSC[C@@H](C(=O)N[C@@H](CCCCN)C(=O)N[C@@H](Cc2ccc(O)cc2)C(=O)N[C@H](C(=O)N[C@@H](Cc2ccccc2)C(N)=O)C(C)C)NC(=O)[C@H](CCCCN)NC(=O)[C@H](CCCCN)NC(=O)[C@H](Cc2cnc[nH]2)NC(=O)[C@H]([C@@H](C)O)NC(=O)[C@H](CCCNC(=N)N)NC(=O)[C@H](CO)NC3=O)NC(=O)[C@H](CCCCN)NC(=O)[C@H](CC(=O)O)NC(=O)[C@H](CC(N)=O)NC(=O)[C@H](CC(=O)O)NC(=O)[C@@H]2CCCN2C1=O (H-DCLGFMRKCIPDNDKCCRPNLVCSRTHKKCKYVF-NH2; disulfide 2-17, 9-23, 16-30)",> 5 µM,> 5 µM
"CC[C@H](C)[C@@H]1NC(=O)[C@@H]2CSSC[C@@H]3NC(=O)[C@H](C(C)C)NC(=O)[C@H](CC(C)C)NC(=O)[C@H](CC(N)=O)NC(=O)[C@@H]4CCCN4C(=O)[C@H](CCCNC(=N)N)NC(=O)[C@H](CSSC[C@H](NC(=O)[C@@H](N)CC(=O)O)C(=O)N[C@@H](CC(C)C)C(=O)NCC(=O)N[C@@H](Cc4ccccc4)C(=O)N[C@@H](CCSC)C(=O)N[C@@H](CCCNC(=N)N)C(=O)N[C@@H](CCCCN)C(=O)N2)NC(=O)[C@H](CSSC[C@@H](C(=O)N[C@@H](CCCCN)C(=O)N[C@@H](Cc2ccc(O)cc2)C(=O)N[C@H](C(=O)N[C@@H](CCCCN)C(N)=O)C(C)C)NC(=O)[C@H](Cc2c[nH]c4ccccc24)NC(=O)[C@H](CCCCN)NC(=O)[C@H](Cc2cnc[nH]2)NC(=O)[C@H]([C@@H](C)O)NC(=O)[C@H](CCCNC(=N)N)NC(=O)[C@H](CO)NC3=O)NC(=O)[C@H](CCCCN)NC(=O)[C@H](CC(=O)O)NC(=O)[C@H](CC(N)=O)NC(=O)[C@H](CC(=O)O)NC(=O)[C@@H]2CCCN2C1=O (H-DCLGFMRKCIPDNDKCCRPNLVCSRTHKWCKYVK-NH2; disulfide 2-17, 9-23, 16-30)",> 5 µM,> 5 µM
CC[C@H](C)[C@@H]1NC(=O)[C@@H]2CSSC[C@@H]3NC(=O)[C@H](C(C)C)NC(=O)[C@H](CC(C)C)NC(=O)[C@H](CC(N)=O)NC(=O)[C@@H]4CCCN4C(=O)[C@H](CCCNC(=N)N)NC(=O)[C@H](CSSC[C@H](NC(=O)[C@@H](N)CC(=O)O)C(=O)N[C@@H](CC(C)C)C(=O)NCC(=O)N[C@@H](Cc4ccccc4)C(=O)N[C@@H](CCSC)C(=O)N[C@@H](CCCNC(=N)N)C(=O)N[C@@H](CCCCN)C(=O)N2)NC(=O)[C@H](CSSC[C@@H](C(=O)N[C@@H](CCCCN)C(=O)N[C@@H](Cc2ccc(O)cc2)C(=O)N[C@H](C(=O)N[C@@H](Cc2ccccc2)C(=O)N[C@@H](CCCNC(=N)N)C(N)=O)C(C)C)NC(=O)[C@H](Cc2c[nH]c4ccccc24)NC(=O)[C@H](CCCCN)NC(=O)[C@H](Cc2cnc[nH]2)NC(=O)[C@H]([C@@H](C)O)NC(=O)[C@H](CCCNC(=N)N)NC(=O)[C@H](CO)NC3=O)NC(=O)[C@H](CCCCN)NC(=O)[C@H](CC(=O)O)NC(=O)[C@H](CC(N)=O)NC(=O)[C@H](CC(=O)O)NC(=O)[C@@H]2CCCN2C1=O,> 5 µM,0.13 µM
"CC[C@H](C)[C@@H]1NC(=O)[C@@H]2CSSC[C@@H]3NC(=O)[C@H](C(C)C)NC(=O)[C@H](CC(C)C)NC(=O)[C@H](CC(N)=O)NC(=O)[C@@H]4CCCN4C(=O)[C@H](CCCNC(=N)N)NC(=O)[C@H](CSSC[C@H](NC(=O)[C@@H](N)CC(=O)O)C(=O)N[C@@H](CC(C)C)C(=O)NCC(=O)N[C@@H](Cc4ccccc4)C(=O)N[C@@H](CCSC)C(=O)N[C@@H](CCCNC(=N)N)C(=O)N[C@@H](CCCCN)C(=O)N2)NC(=O)[C@H](CSSC[C@@H](C(=O)N[C@@H](CCCCN)C(=O)N[C@@H](Cc2ccc(O)cc2)C(=O)N[C@H](C(=O)N[C@@H](Cc2ccccc2)C(N)=O)C(C)C)NC(=O)[C@H](CCCNC(=N)N)NC(=O)[C@H](CCCCN)NC(=O)[C@H](Cc2cnc[nH]2)NC(=O)[C@H]([C@@H](C)O)NC(=O)[C@H](CCCNC(=N)N)NC(=O)[C@H](CO)NC3=O)NC(=O)[C@H](CCCCN)NC(=O)[C@H](CC(=O)O)NC(=O)[C@H](CC(N)=O)NC(=O)[C@H](CC(=O)O)NC(=O)[C@@H]2CCCN2C1=O (H-DCLGFMRKCIPDNDKCCRPNLVCSRTHKRCKYVF-NH2; disulfide 2-17, 9-23, 16-30)",> 5 µM,> 5 µM
"CC[C@H](C)[C@@H]1NC(=O)[C@@H]2CSSC[C@@H]3NC(=O)[C@H](C(C)C)NC(=O)[C@H](CC(C)C)NC(=O)[C@H](CC(N)=O)NC(=O)[C@@H]4CCCN4C(=O)[C@H](CCCNC(=N)N)NC(=O)[C@H](CSSC[C@H](NC(=O)[C@@H](N)CC(=O)O)C(=O)N[C@@H](CC(C)C)C(=O)NCC(=O)N[C@@H](Cc4ccccc4)C(=O)N[C@@H](CCSC)C(=O)N[C@@H](CCCNC(=N)N)C(=O)N[C@@H](CCCCN)C(=O)N2)NC(=O)[C@H](CSSC[C@@H](C(=O)N[C@@H](CCCCN)C(=O)N[C@@H](Cc2ccc(O)cc2)C(=O)N[C@H](C(=O)N[C@@H](Cc2ccccc2)C(N)=O)C(C)C)NC(=O)[C@H](Cc2c[nH]c4ccccc24)NC(=O)[C@H](CCCCN)NC(=O)[C@H](Cc2cnc[nH]2)NC(=O)[C@H]([C@@H](C)O)NC(=O)[C@H](CCCNC(=N)N)NC(=O)[C@H](CO)NC3=O)NC(=O)[C@H](CCCCN)NC(=O)[C@H](CC(=O)O)NC(=O)[C@H](CCCNC(=N)N)NC(=O)[C@H](CC(=O)O)NC(=O)[C@@H]2CCCN2C1=O (H-DCLGFMRKCIPDRDKCCRPNLVCSRTHKWCKYVF-NH2; disulfide 2-17, 9-23, 16-30)",> 5 µM,0.14 µM
"CC[C@H](C)[C@@H]1NC(=O)[C@@H]2CSSC[C@@H]3NC(=O)[C@H](C(C)C)NC(=O)[C@H](CC(C)C)NC(=O)[C@H](CC(N)=O)NC(=O)[C@@H]4CCCN4C(=O)[C@H](CCCNC(=N)N)NC(=O)[C@H](CSSC[C@H](NC(=O)[C@@H](N)CC(=O)O)C(=O)N[C@@H](CC(C)C)C(=O)NCC(=O)N[C@@H](Cc4ccccc4)C(=O)N[C@@H](CCSC)C(=O)N[C@@H](CCCNC(=N)N)C(=O)N[C@@H](CCCCN)C(=O)N2)NC(=O)[C@H](CSSC[C@@H](C(=O)N[C@@H](Cc2c[nH]c4ccccc24)C(=O)N[C@@H](Cc2ccc(O)cc2)C(=O)N[C@H](C(=O)N[C@@H](Cc2ccccc2)C(N)=O)C(C)C)NC(=O)[C@H](Cc2c[nH]c4ccccc24)NC(=O)[C@H](CCCCN)NC(=O)[C@H](Cc2c[nH]cn2)NC(=O)[C@H]([C@@H](C)O)NC(=O)[C@H](CCCNC(=N)N)NC(=O)[C@H](CO)NC3=O)NC(=O)[C@H](CCCCN)NC(=O)[C@H](CC(=O)O)NC(=O)[C@H](CC(N)=O)NC(=O)[C@H](CC(=O)O)NC(=O)[C@@H]2CCCN2C1=O (H-DCLGFMRKCIPDNDKCCRPNLVCSRTHKWCWYVF-NH2; disulfide 2-17, 9-23, 16-30)",> 5 µM,> 4.9 µM
